# Measured values: ChEMBL document CHEMBL4321807, “Cyanine-Gemcitabine Conjugates as Targeted Theranostic Agents for Glioblastoma Tumor Cells” (J Med Chem, 2019)
# Active and inactive are the calls of the source. The calls are words filed in the database; no cut-off is given here.
# Columns and labels:
# U-87 MG [1] = experiment: Cytotoxicity against human U87 cells assessed as reduction in cell viability at 0.001 to 10 uM incubated for 72 hrs by AlamarBlue assay; assay type: functional, cell-based; settings: U-87MG ATCC
# Summary of the method: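 U87 cells, grown in DMEM/F12 with 10% FBS, seeded at 5000/well and left overnight. Compounds added in protein-free hybridoma medium (PFHM II) to final 0.001–10 μM and incubated 72 h at 37 °C. Viability read by AlamarBlue, 2 h, fluorescence Ex/Em 560/590 nm. IC50 taken relative to the lowest concentration beyond which no further cell death occurs.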
# [2] = Drug localization in mitochondria of human U87 cells at 20 uM incubated for 45 mins by Mitotracker staining-based confocal fluorescence microscopy; assay type: ADME; settings: u-87mg atcc, 0.75 h
# Summary of the method: (§1)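 U87 cells seeded at 10 000/well in imaging chambers and left overnight. Exposed to 20 μM compound in FluoroBrite DMEM for 45 min at 37 °C, then washed with HBSS. Stained 15 min with LysoTracker (1:10 000) or MitoTracker (1:15 000), plus NucBlue nuclear stain. Imaged live by confocal microscopy at 60×, dye excited at 633 nm. Colocalization scored by Pearson's correlation coefficient.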
# U-87 MG [3] = experiment: Cytotoxicity against human U87 cells assessed as reduction in cell viability incubated for 72 hrs by AlamarBlue assay; assay type: functional, cell-based, U-87MG ATCC
# [4] = Drug localization in lysosome of human U87 cells at 20 uM incubated for 45 mins by Lysotracker staining-based confocal fluorescence microscopy; assay type: ADME; settings: u-87mg atcc, 0.75 h; summary of the method: as §1
# U-87 MG [5] = experiment: Antitumor activity against luciferase and RFP reporter expressing human U87 cells xenografted in Fox1nu mouse assessed as decrease in tumor burden at 10 mg/kg, iv administered at day 4 and day 8 post inoculation and six injections weekly measured after 5 weeks by bioluminescence imaging analysis; assay type: functional, organism-based; settings: U-87MG ATCC
# U-87 MG [6] = experiment: Antitumor activity against luciferase and RFP reporter expressing human U87 cells xenografted in Fox1nu mouse assessed as decrease in tumor size at 10 mg/kg, iv administered at day 4 and day 8 post inoculation and six injections weekly measured after 5 weeks by bioluminescence imaging analysis; assay type: functional, organism-based; settings: U-87MG ATCC
# [7] = Toxicity in […] mouse xenografted with luciferase and RFP reporter expressing human U87 cells assessed as effect on body weight at 10 mg/kg, iv administered at day 4 and day 8 post inoculation and six injections weekly measured after 5 weeks; assay type: organism-based; settings: in vivo, 840 h
SMILES,Drug uptake [2],Drug uptake [4],IC50 (U-87 MG [3]),also measured
CC1(C)C(/C=C/C2=C(SCCC(=O)Nc3ccn([C@H]4C[C@H](O)[C@@H](CO)O4)c(=O)n3)C(=C/C=C3/N(CCCCS(=O)(=O)O)c4ccccc4C3(C)C)/CCC2)=[N+](CCCCS(=O)(=O)O)c2ccccc21,–,–,–,Activity (U-87 MG [1]): Active
CC1(C)C(/C=C/C2=C(SCCC(=O)Nc3ccn([C@@H]4O[C@H](CO)[C@@H](O)C4(F)F)c(=O)n3)C(=C/C=C3/N(CCCCS(=O)(=O)O)c4ccccc4C3(C)C)/CCC2)=[N+](CCCCS(=O)(=O)O)c2ccccc21.[Cl-],Active,Active,20.7 nM,–
Nc1ccn([C@@H]2O[C@H](CO)[C@@H](O)C2(F)F)c(=O)n1 [GEMCITABINE],–,–,8.2 nM,Activity (U-87 MG [5]): Active; Activity (U-87 MG [6]): inactive; Activity [7]: Non-Toxic
CCCN1/C(=C/C=C2\CCCC(/C=C/C3=[N+](CCC)c4ccccc4C3(C)C)=C2SCCC(=O)Nc2ccn([C@H]3C[C@H](O)[C@@H](CO)O3)c(=O)n2)C(C)(C)c2ccccc21,–,–,3400 nM,–

# Continued, in another order:
Drug uptake [2],Drug uptake [4],SMILES,IC50 (U-87 MG [3]),also measured
Not Active,–,CC1(C)C(/C=C/C2=C(SCCC(=O)Nc3ccn([C@@H]4O[C@H](CO)[C@@H](O)C4(F)F)c(=O)n3)C(=C/C=C3/N(CCCCCC(=O)O)c4ccccc4C3(C)C)/CCC2)=[N+](CCCCS(=O)(=O)O)c2ccccc21.[Cl-],–,–
Active,Active,CCCN1/C(=C/C=C2\CCCC(/C=C/C3=[N+](CCC)c4ccccc4C3(C)C)=C2SCCC(=O)Nc2ccn([C@@H]3O[C@H](CO)[C@@H](O)C3(F)F)c(=O)n2)C(C)(C)c2ccccc21.[Cl-],–,–
